Measured values taken from ChEMBL document CHEMBL1165996, “Terpenoids from Salvia trijuga” (J Nat Prod, 2010).

Columns and labels:
Type in all cases: functional, cell-based
[1] = system: A549; experiment: Cytotoxicity against human A549 cells after 48 hrs by MTT assay; settings: A549, 48 h
Method in brief: (§1)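 Cells seeded in 96-well plates 12 h before dosing, then continuously exposed to a range of compound concentrations for 48 h. MTT added for a further 4 h, then 20% SDS added and left 12 h at room temperature. OD read at 595 nm. IC50 calculated by the Reed and Muench method.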

[2] = system: SW480; experiment: Cytotoxicity against human SW480 cells after 48 hrs by MTT assay; settings: SW480, 48 h; method in brief: as §1
[3] = system: SMMC-7721; experiment: Cytotoxicity against human SMMC7721 cells after 48 hrs by MTT assay; settings: SMMC-7721, 48 h; method in brief: as §1
[4] = system: MCF7; experiment: Cytotoxicity against human MCF7 cells after 48 hrs by MTT assay; settings: MCF7, 48 h; method in brief: as §1
[5] = system: HL-60; experiment: Cytotoxicity against human HL60 cells after 48 hrs by MTT assay; settings: HL-60, 48 h; method in brief: as §1

Row | SMILES | IC50 [1] [µM] | IC50 [2] [µM] | IC50 [3] [µM] | IC50 [4] [µM] | IC50 [5] [µM]
1 | C/C=C(\C)C(=O)O[C@@H]1C/C(C)=C/CC[C@@]2(C)O[C@@H]2[C@@H](OC(=O)C(C)C(C)OC(C)=O)[C@H]1C(C)C (stereo not given in full) [TRIJUGIN I] | > 40 | 24.9 | 34 | > 40 | 17.1
2 | C[C@@H]1CC[C@]2(C(=O)O)CC[C@]3(C)C(=CC[C@@H]4[C@@]5(C)C(CO)=CC(C)(C)[C@@H]5CC[C@]43C)[C@@H]2[C@]1(C)O [HYPTASIENIC ACID] | 24.7 | 10.9 | 21 | > 40 | 15.5
